In ChEMBL document CHEMBL4373681, “Aurantiamide-related dipeptide derivatives are formyl peptide receptor 1 antagonists” (Medchemcomm, 2019):
Non-standard residues stand in square brackets, D forms with d. Residues, ends and D or L forms follow the SMILES beside them. *: point of attachment. dCha = N[C@H](CC1CCCCC1)C(=O)O; Bz = O=C(c1ccccc1)*

How the values were obtained:
Neutrophil = experiment: Inhibition of fMLF-induced migration of human neutrophil preincubated for 30 mins followed by fMLF stimulation and measured after 60 mins by luminescence based assay
fMet-Leu-Phe receptor [1] = biological target: T1, fMet-Leu-Phe receptor (Homo sapiens, UniProt P21462); experiment: Agonist activity at FPR1 (unknown origin) transfected in human HL60 cells assessed as calcium mobilization incubated for 30 mins and measured for 5 sec for 240 sec by fluorometry; type: functional, cell-based
T1 sequence (P21462 whole entry): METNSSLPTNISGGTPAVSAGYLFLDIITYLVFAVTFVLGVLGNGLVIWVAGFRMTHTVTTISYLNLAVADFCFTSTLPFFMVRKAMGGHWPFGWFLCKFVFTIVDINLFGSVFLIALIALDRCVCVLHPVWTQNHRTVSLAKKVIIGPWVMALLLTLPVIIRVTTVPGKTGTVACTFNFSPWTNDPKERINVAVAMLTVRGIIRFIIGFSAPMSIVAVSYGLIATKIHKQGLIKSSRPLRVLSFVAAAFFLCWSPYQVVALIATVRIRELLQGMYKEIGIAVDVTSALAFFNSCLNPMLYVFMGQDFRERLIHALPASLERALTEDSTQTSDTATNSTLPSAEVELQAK
How it was run: (§1)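 Stably transfected HL60 cells, with G418 dropped in the final culture round, loaded with Fluo-4 AM (1.25 µg/mL final) for 30 min at 37 °C in the dark. Cells were washed into HBSS with Ca2+/Mg2+ plus 10 mM HEPES, 2×10^5 cells/well. Compound added by injector, fluorescence (ex 485/em 538 nm) read every 5 s for 240 s at room temperature. Peak change over baseline in the first 3 min; EC50 by nonlinear regression.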

fMet-Leu-Phe receptor [2] = biological target: T1, fMet-Leu-Phe receptor; experiment: Agonist activity at FPR1 in human neutrophils assessed as calcium mobilization incubated for 30 mins and measured for 5 sec for 240 sec by fluorometry; type: functional
How it was run: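 Neutrophils from healthy donor blood were isolated by dextran sedimentation, Histopaque 1077 gradient and hypotonic RBC lysis. They were loaded with Fluo-4 AM (1.25 µg/mL final) for 30 min at 37 °C, then resuspended in HBSS+ with 10 mM HEPES, 2×10^5 cells/well. Compound injected; fluorescence (485/538 nm) read every 5 s for 240 s at room temperature. Peak rise over baseline in the first 3 min; EC50 by nonlinear regression.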

fMet-Leu-Phe receptor [3] = biological target: T1, fMet-Leu-Phe receptor; experiment: Antagonist activity against FPR1 in human neutrophils assessed as calcium mobilization preincubated for 30 mins followed by fMLF addition and measured for 5 sec for 240 sec by fluorometry
fMet-Leu-Phe receptor [4] = biological target: T1, fMet-Leu-Phe receptor; experiment: Antagonist activity against FPR1 (unknown origin) transfected in human HL60 cells assessed as calcium mobilization preincubated for 30 mins followed by fMLF addition and measured for 5 sec for 240 sec by fluorometry; type: functional, cell-based
How it was run: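 FPR1-HL60 cells or donor neutrophils, Fluo-4 AM-loaded (1.25 µg/mL final, 30 min, 37 °C), in HBSS+/10 mM HEPES, 2×10^5 cells/well. Compound pretreatment 30 min at room temperature, then 5 nM fMLF. Peak fluorescence rise (485/538 nm) in the first 3 min was normalized to 5 nM fMLF alone (100%). IC50 from 5–6-point curves by nonlinear regression; maximal antagonist concentration ~50 μM.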

[5] = biological target: T2, N-formyl peptide receptor 2 (Homo sapiens, UniProt P25090); experiment: Agonist activity at FRP2 (unknown origin) transfected in human HL60 cells assessed as calcium mobilization incubated for 30 mins and measured for 5 sec for 240 sec by fluorometry; type: functional, cell-based; how it was run: as §1
T2 sequence (P25090 whole entry): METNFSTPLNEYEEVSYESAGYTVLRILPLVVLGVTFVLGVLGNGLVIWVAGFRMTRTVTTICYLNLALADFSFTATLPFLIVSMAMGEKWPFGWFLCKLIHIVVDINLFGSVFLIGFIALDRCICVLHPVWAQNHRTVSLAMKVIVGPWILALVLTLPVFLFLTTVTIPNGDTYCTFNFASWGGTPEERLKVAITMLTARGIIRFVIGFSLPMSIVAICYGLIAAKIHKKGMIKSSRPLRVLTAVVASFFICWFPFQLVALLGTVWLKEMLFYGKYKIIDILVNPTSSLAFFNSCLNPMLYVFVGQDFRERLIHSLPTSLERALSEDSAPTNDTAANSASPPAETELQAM

[6] = biological target: T2, N-formyl peptide receptor 2; experiment: Antagonist activity against FPR2 (unknown origin) transfected in human HL60 cells assessed as calcium mobilization preincubated for 30 mins followed by WKYMVM addition and measured for 5 sec for 240 sec by fluorometry; type: functional, cell-based
How it was run: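 FPR2-transfected HL60 cells, Fluo-4 AM-loaded (1.25 µg/mL final, 30 min, 37 °C), in HBSS+/10 mM HEPES, 2×10^5 cells/well. 30 min room-temperature compound pretreatment, then 5 nM WKYMVM. Peak fluorescence rise (485/538 nm) in the first 3 min, normalized to 5 nM WKYMVM alone (100%). IC50 by nonlinear regression of 5–6-point curves.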

IC50 (Neutrophil) [µM]	EC50 (fMet-Leu-Phe receptor [1])	EC50 (fMet-Leu-Phe receptor [2])	IC50 (fMet-Leu-Phe receptor [3]) [µM]	IC50 (fMet-Leu-Phe receptor [4]) [µM]	EC50 [5]	IC50 ([6]; read-out: IC50) [µM]	IC50 [6]	EC50 ([5]; read-out: EC50) [µM]	SMILES
1.6	Not Active	Not Active	2.4	5.8	Not Active	12.3	–	–	COC(=O)[C@H](Cc1ccccc1)NC(=O)[C@H](Cc1c[nH]c2ccccc12)NC(=O)c1ccccc1
–	Not Active	Not Active	10.9	37.4	Not Active	–	Not Active	–	COC(=O)[C@H](Cc1ccccc1)NC(=O)[C@@H](Cc1c[nH]c2ccccc12)NC(=O)c1ccccc1
3.1	Not Active	Not Active	3.3	0.54	Not Active	–	Not Active	–	COC(=O)[C@@H](Cc1ccccc1)NC(=O)[C@H](Cc1c[nH]c2ccccc12)NC(=O)C1CCCCC1
–	Not Active	Not Active	14.5	24.7	–	–	Not Active	10.9	COC(=O)[C@@H](CC(C)C)NC(=O)[C@H](Cc1c[nH]c2ccccc12)NC(=O)c1ccccc1
–	Not Active	Not Active	25.3	11.7	Not Active	–	Not Active	–	COC(=O)[C@H](NC(=O)[C@H](Cc1c[nH]c2ccccc12)NC(=O)c1ccccc1)C(C)C
–	Not Active	Not Active	31.3	16.5	Not Active	–	Not Active	–	COC(=O)[C@@H](Cc1ccccc1)NC(=O)[C@@H](Cc1c[nH]c2ccccc12)NC(=O)c1ccccc1
–	Not Active	Not Active	27.7	19.6	Not Active	–	Not Active	–	COC(=O)[C@@H](Cc1ccccc1)NC(=O)[C@H](Cc1c[nH]c2ccccc12)NC(=O)CC(C)C
–	Not Active	Not Active	12.6	17.1	–	–	Not Active	10.5	COC(=O)[C@@H](Cc1ccccc1)NC(=O)[C@H](Cc1c[nH]c2ccccc12)NC(=O)OC(C)(C)C
0.48	Not Active	Not Active	0.18	0.45	Not Active	–	Not Active	–	COC(=O)[C@@H](Cc1ccccc1)NC(=O)[C@H](Cc1c[nH]c2ccccc12)NC(=O)c1ccccc1
0.62	Not Active	Not Active	0.12	0.67	Not Active	–	Not Active	–	COC(=O)[C@@H](CC1CCCCC1)NC(=O)[C@H](Cc1c[nH]c2ccccc12)NC(=O)c1ccccc1 (Bz-Trp-[dCha]-OMe)
